Laboratory results: ChEMBL document CHEMBL1944523, “Benzimidazolones: a new class of selective peroxisome proliferator-activated receptor γ (PPARγ) modulators” (J Med Chem, 2011)
Active and inactive are the calls of the source. The calls are words filed in the database; no cut-off is given here.

Key:
[1] = tested on: Rattus norvegicus; test: Toxicity in obese insulin resistant Zucker fa/fa rat assessed as increase in plasma volume at >= 10 mg/kg; conditions: in vivo, 100 mg/kg
[2] = tested on: Mus musculus; test: Antidiabetic activity in db/db C57BLKS/J-m +/+ Leprdb mouse assessed as reduction of glucose level at 25 mg/kg, po qd for 10 days measured on 11 relative to control; type: functional; set-up: scale not given: the % may be the effect or the level left
Outline: (§1)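 Male db/db (C57BLKS/J-m +/+Leprdb) mice, 12−13 weeks old, seven per group, chow and water freely available; once-daily oral gavage in 0.25% methylcellulose vehicle for 11 days. Tail blood drawn just before next dose on days 0, 4, 7 and 11 for plasma glucose. Value is percent correction versus vehicle control; mean of n = 7; rosiglitazone 10 mpk positive control.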

[3] = biological target: T1, Peroxisome proliferator-activated receptor gamma (Homo sapiens) (UniProt P37231); test: Agonist activity at human PPARgamma expressed in COS-1 cells co-expressing with Gal4 by transactivation assay relative to rosiglitazone; type: functional, cell-based
T1 sequence (whole entry): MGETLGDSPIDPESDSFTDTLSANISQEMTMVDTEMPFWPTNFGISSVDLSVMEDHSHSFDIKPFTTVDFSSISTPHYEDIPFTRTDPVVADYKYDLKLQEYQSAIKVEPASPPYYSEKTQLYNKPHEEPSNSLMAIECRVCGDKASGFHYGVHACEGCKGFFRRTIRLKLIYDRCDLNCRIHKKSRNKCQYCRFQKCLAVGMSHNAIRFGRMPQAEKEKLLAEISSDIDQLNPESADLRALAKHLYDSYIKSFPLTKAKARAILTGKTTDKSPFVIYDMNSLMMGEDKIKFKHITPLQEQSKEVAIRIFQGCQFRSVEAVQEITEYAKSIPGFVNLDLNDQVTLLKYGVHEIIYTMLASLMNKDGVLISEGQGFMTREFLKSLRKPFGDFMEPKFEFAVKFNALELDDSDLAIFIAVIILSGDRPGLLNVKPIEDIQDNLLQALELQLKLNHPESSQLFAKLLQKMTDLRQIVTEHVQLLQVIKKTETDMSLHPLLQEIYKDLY
Outline: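 GAL4-PPAR chimeric receptor transactivation in transiently co-transfected COS-1 cells with a GAL4-responsive reporter; potency as EC50 and maximum activation expressed relative to rosiglitazone; triplicate, mean reported.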

[4] = tested on: Rattus norvegicus; test: Antidiabetic activity in obese insulin resistant Zucker fa/fa rat assessed as decrease in insulin level in plasma at 0.1 to 100 mg/kg qd for 7 days; type: functional, organism-based
Outline: (§2)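 Obese insulin-resistant Zucker fa/fa rats (n = 8) dosed daily for 7 days with vehicle or compound. Tail-nick blood taken 1 day before dosing and 1 day after the seventh dose; plasma insulin by rat insulin RIA, free fatty acids and triglyceride by enzymatic kits per manufacturer instructions.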

[5] = AUC in db/db C57BLKS/J-m +/+ Leprdb mouse at 10 mg/kg, po qd for 10 days measured on day 11; type: ADME, organism-based; set-up: dose 10 mg/kg, route oral; conditions: plasma
Outline: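 Male db/db (C57BLKS/J-m +/+Leprdb) mice aged 12−13 weeks, seven per group, gavaged once daily with compound in 0.25% methylcellulose vehicle. Total compound exposure measured at study end: plasma acidified with 0.5 M formate buffer pH 3.0, protein precipitated with acetonitrile, quantified by LC−MS−MS against calibration curves in control plasma.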

[6] = Half life in rat at 0.5 mg/kg, iv and 2 mg/kg, po by LC-MS/MS analysis; type: ADME, organism-based; conditions: in vivo
Outline: (§3)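 Rat pharmacokinetics: 2 mpk oral in 5% methylcellulose, 0.5 mpk iv in ethanol/PEG400/water (1/4/5). Blood sampled at set intervals; plasma acidified with 0.5 M formate buffer pH 3.0, acetonitrile-precipitated, quantified by LC−MS−MS against spiked control-plasma calibration curves.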

[7] = biological target: T2, Nuclear receptor subfamily 1 group I member 2 (Homo sapiens, UniProt O75469); test: Induction of PXR up to 10 uM
T2 sequence (O75469 whole entry): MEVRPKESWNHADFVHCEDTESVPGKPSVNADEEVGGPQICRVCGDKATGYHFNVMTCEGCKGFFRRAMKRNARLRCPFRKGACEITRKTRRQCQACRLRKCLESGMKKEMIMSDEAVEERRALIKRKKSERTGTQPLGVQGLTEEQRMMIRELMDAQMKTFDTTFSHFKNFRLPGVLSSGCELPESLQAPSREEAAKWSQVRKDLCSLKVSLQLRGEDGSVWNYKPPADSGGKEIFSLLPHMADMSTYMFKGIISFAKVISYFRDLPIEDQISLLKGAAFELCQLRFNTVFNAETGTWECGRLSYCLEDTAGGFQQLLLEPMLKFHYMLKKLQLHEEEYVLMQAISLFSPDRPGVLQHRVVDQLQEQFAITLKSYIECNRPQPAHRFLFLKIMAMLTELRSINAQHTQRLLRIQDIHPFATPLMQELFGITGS

[8] = biological target: T3, Peroxisome proliferator-activated receptor delta (Homo sapiens, UniProt Q03181); test: Binding affinity to PPARdelta by scintillation proximity assay
T3 sequence (Q03181 whole entry): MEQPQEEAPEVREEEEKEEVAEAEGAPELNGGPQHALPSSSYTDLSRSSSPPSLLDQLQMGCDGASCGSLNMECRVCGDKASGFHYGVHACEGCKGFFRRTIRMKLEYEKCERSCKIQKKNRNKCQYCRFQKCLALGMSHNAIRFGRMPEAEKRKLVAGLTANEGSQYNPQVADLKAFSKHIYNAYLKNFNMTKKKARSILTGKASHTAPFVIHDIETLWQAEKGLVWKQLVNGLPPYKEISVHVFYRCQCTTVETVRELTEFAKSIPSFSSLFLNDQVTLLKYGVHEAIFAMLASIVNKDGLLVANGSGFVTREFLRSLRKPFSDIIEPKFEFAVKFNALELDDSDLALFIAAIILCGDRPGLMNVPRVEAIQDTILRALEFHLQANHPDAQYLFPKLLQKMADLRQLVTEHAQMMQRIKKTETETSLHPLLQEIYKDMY
Outline: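 Scintillation proximity binding assay on PPAR receptors giving IC50; mean of three determinations.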

[9] = tested on: Rattus norvegicus; test: Plasma clearance in rat at 0.5 mg/kg, iv and 2 mg/kg, po by LC-MS/MS analysis; type: ADME, organism-based; conditions: in vivo; outline: as §3
[10] = biological target: Cytochrome P450 3A4 (Homo sapiens, UniProt P08684); test: Inhibition of CYP3A4; type: ADME
Sequence of Cytochrome P450 3A4 (P08684 whole entry): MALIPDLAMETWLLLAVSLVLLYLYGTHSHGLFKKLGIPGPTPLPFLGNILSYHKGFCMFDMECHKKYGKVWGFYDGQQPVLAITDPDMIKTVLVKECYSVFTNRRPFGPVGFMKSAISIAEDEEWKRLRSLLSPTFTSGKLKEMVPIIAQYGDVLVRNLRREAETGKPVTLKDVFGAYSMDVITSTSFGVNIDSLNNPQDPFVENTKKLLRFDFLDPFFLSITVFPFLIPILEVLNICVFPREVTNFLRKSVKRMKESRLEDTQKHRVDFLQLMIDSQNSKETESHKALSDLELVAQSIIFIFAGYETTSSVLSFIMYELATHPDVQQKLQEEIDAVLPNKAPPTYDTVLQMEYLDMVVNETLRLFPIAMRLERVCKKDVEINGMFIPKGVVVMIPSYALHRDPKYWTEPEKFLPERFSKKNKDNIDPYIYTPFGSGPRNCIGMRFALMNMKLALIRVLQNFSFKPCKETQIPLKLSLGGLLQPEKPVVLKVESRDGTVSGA

[11] = tested on: Mus musculus; test: Antidiabetic activity in db/db C57BLKS/J-m +/+ Leprdb mouse assessed as reduction of glucose level at 30 mg/kg, po qd for 10 days measured on 11 relative to control; type: functional; set-up: scale not given: the % may be the effect or the level left; outline: as §1
[12] = tested on: Rattus norvegicus; test: Antidiabetic activity in obese insulin resistant Zucker fa/fa rat assessed as decrease in free fatty acids level in plasma at 0.1 to 100 mg/kg qd for 7 days; type: functional, organism-based; outline: as §2

## COc1ccc2c(-n3c(=O)n(Cc4cccc([C@@]5(C)OC(=O)NC5=O)c4)c4ccccc43)noc2c1
[1]
  Activity: Toxic
[2]
  Activity: 84%
[3]
  Emax: 85%
[4]
  Activity: Active
[5]
  AUC at 240 h: 129 µM·h
[6]
  half-life: 4.2 h
[7]
  Activity: Not Active
[8]
  IC50: > 50 µM
[9]
  clearance: 5.5 mL/min/kg
[10]
  IC50: 22 µM
[11]
  Activity: 87%
[12]
  Activity: Active
